{"data": "Experimental data of several laboratories", "JAK3": "Tyrosine-protein kinase JAK3 (JAK3, Homo sapiens, UniProt P52333)", "JAK3 JH1": "Tyrosine-protein kinase JAK3, JH1 (JAK3, Homo sapiens, UniProt P52333)", "note": "Lines come from different studies, so protocols differ."}
{"Compound": "Cc1cnc(NC2CCOCC2)nc1-n1cnc(C(=O)NC(CN)c2cc(F)cc(Cl)c2)c1 (stereo not shown)", "target": "JAK3", "test": "enzyme activity, inhibitor, radiometric", "setting": "1 µM", "quantity": "remaining activity", "value": "118%"}
{"Compound": "CCC(=N\\O)/C(C)=C/c1ccc(F)cc1", "target": "JAK3 JH1", "test": "cell-free assay, competition with immobilised ligand", "setting": "1 µM", "quantity": "remaining binding", "value": "80%"}
{"Compound": "Cc1ccc(C(=O)Nc2ccc(CN3CCN(C)CC3)c(C(F)(F)F)c2)cc1C#Cc1cnc2cccnn12", "target": "JAK3", "test": "enzyme activity, inhibitor", "setting": "23.5 nM", "quantity": "remaining activity", "value": "14%"}
{"Compound": "Cc1sc(C(=O)NC2COC2)cc1-n1cc(NC(=O)Nc2c(F)cccc2Cl)cn1", "target": "JAK3", "test": "enzyme activity, inhibitor", "setting": "10 µM", "quantity": "remaining activity", "value": "96.7%"}
{"Compound": "CC/C(=N\\NC(=O)NCc1cccc(O)c1)c1ccc(O)c(C)c1O", "target": "JAK3", "test": "enzyme activity, inhibitor", "setting": "0.1 µM", "quantity": "inhibition", "value": "3%"}
{"Compound": "CCc1ccccc1C(=O)Nc1n[nH]c2c(C)c(F)c(C3C(C#N)=C(C)N(C)C(C)=C3C#N)cc12", "target": "JAK3 JH1", "test": "cell-free assay, competition with immobilised ligand", "setting": "1 µM", "quantity": "remaining binding", "value": "79%"}
{"Compound": "Cc1ccc(Nc2nccc(N(C)c3ccc4c(C)n(C)nc4c3)n2)cc1S(N)(=O)=O", "target": "JAK3", "test": "enzyme activity, inhibitor", "setting": "0.3 µM", "quantity": "inhibition", "value": "11%"}
{"Compound": "C[C@H]1CCN(c2nccc(-c3cnn4ncccc34)n2)C1", "target": "JAK3 JH1", "test": "cell-free assay", "setting": "1 µM", "quantity": "remaining signal", "value": "84%"}
{"Compound": "CCN(CC)c1ccc(C2=NNC(=O)CC2C)cc1[N+](=O)[O-] (stereo not shown)", "target": "JAK3", "test": "enzyme activity, inhibitor", "setting": "10 µM", "quantity": "remaining activity", "value": "134%"}
{"Compound": "O=C1Nc2ccc(Cl)cc2C1=Cc1cc(Cl)c(O)c(Cl)c1", "target": "JAK3", "test": "cell-free assay", "setting": "0.5 µM", "quantity": "remaining signal", "value": "100%"}
{"Compound": "COc1cc2ncnc(Nc3ccc(Oc4ccccc4)c(C)c3C)c2cc1OC", "target": "JAK3", "test": "enzyme activity, inhibitor", "setting": "1 µM", "quantity": "inhibition", "value": "5%"}
{"Compound": "COc1cc2ncnc(Nc3ccc(F)c(Cl)c3)c2cc1OCCCN1CCOCC1", "target": "JAK3", "test": "cell-free assay", "setting": "0.5 µM", "quantity": "remaining signal", "value": "96.6%"}
{"Compound": "CS(=O)(=O)Nc1cccc(-c2csc(NC(=O)CSc3nc4nccnc4c(=O)n3CCc3ccccc3)n2)c1", "target": "JAK3", "test": "enzyme activity, inhibitor", "setting": "10 µM", "quantity": "inhibition", "value": "1%"}
{"Compound": "CCN(CC)CCNC(=O)c1c(C)[nH]c(/C=C2\\C(=O)Nc3ccc(F)cc32)c1C", "target": "JAK3", "test": "enzyme activity, inhibitor", "setting": "10 µM", "quantity": "inhibition", "value": "69%"}
{"Compound": "c1cnn2ncc(-c3ccnc(N4CCC45COC5)n3)c2c1", "target": "JAK3 JH1", "test": "cell-free assay", "setting": "1 µM", "quantity": "remaining signal", "value": "68%"}
{"Compound": "O=C(Nc1cnc(Oc2ccc(F)cc2)nc1)N1CCc2ncccc2[C@@H]1c1ccc(F)cc1", "target": "JAK3 JH1", "test": "cell-free assay, competition with immobilised ligand", "setting": "1 µM", "quantity": "remaining binding", "value": "91%"}
{"Compound": "CSc1nc(C)c(-c2ccnc(Nc3ccc(N4CCOCC4)cc3)c2)[nH]1", "target": "JAK3", "test": "enzyme activity, inhibitor", "setting": "10 µM", "quantity": "inhibition", "value": "65.5%"}
{"Compound": "Oc1ccc(-c2nc(-c3ccncc3)c(-c3ccc(F)cc3)[nH]2)cc1", "target": "JAK3", "test": "cell-free assay", "setting": "0.5 µM", "quantity": "remaining signal", "value": "95.8%"}
{"Compound": "CCOC(=O)c1cc2cc(-c3cc(C(=O)NCc4ccc(C(=O)O)cc4)nn3C)ccc2[nH]1", "target": "JAK3 JH1", "test": "cell-free assay, competition with immobilised ligand", "setting": "0.1 µM", "quantity": "remaining binding", "value": "82%"}
{"Compound": "CCCOc1ccc(OC)c(F)c1C(=O)c1ccc(C(=O)N[C@@H]2CNC[C@H]2NC(=O)c2ccc3[nH]ncc3c2)cc1", "target": "JAK3", "test": "enzyme activity, inhibitor", "setting": "10 µM", "quantity": "remaining activity", "value": "19%"}
{"Compound": "CCS(=O)(=O)c1cc2cc(C[C@](O)(CC(C)(C)c3ccc(F)cc3C(N)=O)C(F)(F)F)[nH]c2cn1", "target": "JAK3 JH1", "test": "cell-free assay, competition with immobilised ligand", "setting": "1 µM", "quantity": "remaining binding", "value": "72%"}
{"Compound": "N[C@H]1CCN(c2nccc(-c3cnn4ncccc34)n2)C1", "target": "JAK3 JH1", "test": "cell-free assay", "setting": "1 µM", "quantity": "remaining signal", "value": "86%"}
{"Compound": "Cn1nc(C(=O)NCc2ccc(C(=O)O)cc2)cc1-c1ccc2[nH]ccc2c1", "target": "JAK3 JH1", "test": "cell-free assay, competition with immobilised ligand", "setting": "0.1 µM", "quantity": "remaining binding", "value": "65%"}
{"Compound": "Cc1ccc(C(=O)NCc2ccsc2)cc1C#Cc1cn(C(C)C)c2ncnc(N)c12", "target": "JAK3", "test": "enzyme activity, inhibitor", "setting": "1 µM", "quantity": "activity vs control", "value": "74%"}
{"Compound": "CN(C)CC#Cc1ccc(OCCCc2sc(N3CCc4cccc(C(=O)Nc5nc6ccccc6s5)c4C3)nc2C(=O)O)c(F)c1", "target": "JAK3 JH1", "test": "cell-free assay, competition with immobilised ligand", "setting": "1 µM", "quantity": "remaining binding", "value": "58%"}
{"Compound": "Cc1cc(NC(=O)c2cccc3cc(-c4cccc5[nH]nc(N)c45)ccc23)ccc1F", "target": "JAK3", "test": "enzyme activity, inhibitor", "setting": "0.1 µM", "quantity": "activity vs control", "value": "94%"}
{"Compound": "CNCc1ccccc1-c1csc([C@H](C)Nc2nc(C)nc3cc(OC)c(OC)cc23)c1", "target": "JAK3 JH1", "test": "cell-free assay, competition with immobilised ligand", "setting": "1 µM", "quantity": "remaining binding", "value": "99%"}
{"Compound": "CC(C)(C)c1nc(-c2cccc(NS(=O)(=O)c3c(F)cccc3F)c2F)c(-c2ccnc(N)n2)s1", "target": "JAK3", "test": "enzyme activity, inhibitor, radiometric", "setting": "1 µM", "quantity": "remaining activity", "value": "115%"}
